Measured values from ChEMBL document CHEMBL1773052, “3-Trifluoromethylquinoxaline N,N'-dioxides as anti-trypanosomatid agents. Identification of optimal anti-T. cruzi agents and mechanism of action studies” (J Med Chem, 2011).
Active and inactive are the calls of the source. No cut-off for these calls is given here.

Key:
[1] = test system: Trypanosoma cruzi; experiment: Antitrypanosomal activity against Trypanosoma cruzi Tulahuen 2 epimastigotes assessed as growth inhibition at 25 uM after 5 days relative to control; format: functional; settings: Tulahuen 2, 120 h, read-out: GI
Method in brief: (§1)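 Epimastigotes grown axenically at 28 °C in BHI-tryptose + 5% FBS; a 10-day stationary culture was inoculated to 1 × 10⁶ cells/mL. Drug added from DMSO stock, final DMSO ≤0.4%, vehicle control. A600 read daily. PGI on day 5 corrects for day-0 absorbance, relative to control. […] Three independent experiments.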

[2] = test system: Trypanosoma cruzi; experiment: Antitrypanosomal activity against Trypanosoma cruzi Tulahuen 2 epimastigotes assessed as growth inhibition after 5 days; format: functional; settings: Tulahuen 2, 120 h, read-out: ID50; method in brief: as §1
[3] = test system: Salmonella typhimurium; experiment: Mutagenic activity in Salmonella Typhimurium TA98 assessed as number of revertants at 0.2 to 15 ug/plate by Ames test in absence of S9 fraction; format: toxicity, organism-based; settings: salmonella enterica subsp. enterica serovar typhimurium
Method in brief: (§2)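 Direct plate incubation with S. typhimurium TA98 on minimal glucose agar. Toxicity to the strain tested first; doses run in triplicate from DMSO solutions, DMSO as negative control. Metabolic activation with 500 μL Aroclor-treated mouse liver S9. Positive controls: 4-nitro-o-phenylenediamine 20.0 μg/plate without S9; 2-aminofluorene 10.0 μg/plate with S9. Revertants counted manually; mutagenic if ≥2-fold the negative control at two consecutive doses.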

[4] = test system: Salmonella typhimurium; experiment: Mutagenic activity in Salmonella Typhimurium TA98 assessed as number of revertants at 0.2 to 15 ug/plate by Ames test in presence of S9 fraction; format: toxicity, organism-based; settings: salmonella enterica subsp. enterica serovar typhimurium; method in brief: as §2
[5] = test system: Trypanosoma cruzi; experiment: Antitrypanosomal activity against Trypanosoma cruzi CL Brener clone epimastigotes assessed as cell death at 25 uM after 2 days by MTT assay relative to control; format: functional
Method in brief: (§3)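 Epimastigotes of each strain taken in exponential growth in BHI-tryptose with 5% FBS, 1 mL per well. Compounds added from DMSO and kept 2 days at 28 °C. Cells washed twice and resuspended in PBS-glucose (5.5 mM), then given 0.4 mg/mL MTT for 4 h at 28 °C. Lysis in SDS-isopropanol, OD read. Triplicate wells, six growth controls. PCyt taken against control, corrected for medium-only wells.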

[6] = test system: Trypanosoma cruzi; experiment: Antitrypanosomal activity against Trypanosoma cruzi CL Brener clone epimastigotes assessed as cell death after 2 days by MTT assay; format: functional; settings: 48 h, read-out: ID50 (the source's name)
Method in brief: (§4)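 Parasites in exponential growth, in BHI-tryptose + 5% FBS for T. cruzi or RPMI + 5% FBS for L. braziliensis, 28 °C, 24-well plates. Compounds in DMSO; miltefosine in ethanol. 2-day exposure, two PBS-glucose (5.5 mM) washes, then MTT 0.4 mg/mL for 4 h at 28 °C. SDS-isopropanol lysis, OD read. Triplicates, six growth controls.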

[7] = test system: Trypanosoma cruzi; experiment: Antitrypanosomal activity against Trypanosoma cruzi Y epimastigotes assessed as cell death at 25 uM after 2 days by MTT assay relative to control; format: functional; method in brief: as §3
[8] = test system: Trypanosoma cruzi; experiment: Antitrypanosomal activity against Trypanosoma cruzi Y epimastigotes assessed as cell death after 2 days by MTT assay; format: functional; settings: 48 h, read-out: ID50 (the source's name); method in brief: as §4
[9] = test system: Trypanosoma cruzi; experiment: Antitrypanosomal activity against Trypanosoma cruzi Colombiana epimastigotes assessed as cell death at 25 uM after 2 days by MTT assay relative to control; format: functional; method in brief: as §3
[10] = test system: Leishmania braziliensis; experiment: Antileishmanial activity against Leishmania braziliensis MHOM/BR/00/LTB300 promastigotes assessed as cell death after 2 days by MTT assay; format: functional; settings: MHOM/BR/00/LTB300, 48 h, read-out: ID50 (the source's name); method in brief: as §4
[11] = test system: Trypanosoma cruzi; experiment: Antitrypanosomal activity against Trypanosoma cruzi CL Brener clone trypomastigotes in parasite infected BALB/c mouse blood assessed as parasite lysis at 250 ug/ml after 24 hrs relative to control; format: functional
Method in brief: (§5)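 Blood from BALB/c mice 7 days post-infection, taken by cardiac puncture into 3.8% sodium citrate (7:3). Compounds dissolved in DMSO, diluted in PBS to 100 or 250 μg/mL. 10 μL mixed with 100 μL infected blood (~10⁶ parasites/mL), in triplicate. Shaken 10 min at RT, held 4 °C for 24 h. Parasites counted by microscopy; gentian violet 250 μg/mL as standard.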

[12] = test system: Trypanosoma cruzi; experiment: Antitrypanosomal activity against Trypanosoma cruzi CL Brener clone trypomastigotes in parasite infected BALB/c mouse blood assessed as parasite lysis at 100 ug/ml after 24 hrs relative to control; format: functional; method in brief: as §5
[13] = Cytotoxicity against mouse J774 cells; format: cell-based; settings: read-out: ID50 (the source's name)
[14] = Selectivity index, ratio of ID50 for mouse J774 cells to ID50 for Trypanosoma cruzi Tulahuen 2 epimastigotes; format: toxicity, cell-based; settings: J774 cells versus Trypanosoma cruzi Tulahuen 2 epimastigotes, read-out: Selectivity Index
[15] = test system: Salmonella typhimurium; experiment: Mutagenic activity in Salmonella Typhimurium TA98 assessed as number of revertants at 0.005 to 15 ug/plate by Ames test in absence of S9 fraction; format: toxicity, organism-based; settings: salmonella enterica subsp. enterica serovar typhimurium; method in brief: as §2
[16] = test system: Salmonella typhimurium; experiment: Mutagenic activity in Salmonella Typhimurium TA98 assessed as number of revertants at 0.005 to 15 ug/plate by Ames test in presence of S9 fraction; format: toxicity, organism-based; settings: salmonella enterica subsp. enterica serovar typhimurium; method in brief: as §2
[17] = test system: Trypanosoma cruzi; experiment: Inhibition of mitochondrial dehydrogenase activity in Trypanosoma cruzi Y epimastigotes at 20 uM up to 120 mins by MTT assay
Method in brief: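 Y-strain epimastigotes, 10⁶ per well in 500 μL medium, treated with 20 μM compound at 28 °C, untreated wells as time-matched controls. At each time point cells counted, then MTT (50 μL of 5 mg/mL in PBS) added for 4 h. Stopped with acidic isopropanol, A570 read. Activity given as percent of untreated control.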

[18] = test system: Trypanosoma cruzi; experiment: Antitrypanosomal activity against Trypanosoma cruzi CL Brener clone infected in Swiss albino mouse assessed as increase of mouse survival days at 50 mg/kg/day, po relative to control; format: functional
[19] = test system: Trypanosoma cruzi; experiment: Antitrypanosomal activity against Trypanosoma cruzi CL Brener clone infected in Swiss albino mouse assessed as increase of mouse survival days at 10 mg/kg/day, po relative to control; format: functional
[20] = test system: Trypanosoma cruzi; experiment: Antitrypanosomal activity against Trypanosoma cruzi Y infected in Swiss albino mouse assessed as increase of mouse survival days at 10 mg/kg/day, po relative to control; format: functional
[21] = test system: Trypanosoma cruzi; experiment: Antitrypanosomal activity against Trypanosoma cruzi Y infected in Swiss albino mouse assessed as increase of mouse survival days at 30 mg/kg/day, po relative to control; format: functional
[22] = test system: Trypanosoma cruzi; experiment: Antitrypanosomal activity against Trypanosoma cruzi CL Brener clone infected in BALB/c mouse assessed as increase of mouse survival days at 10 mg/kg/day, po relative to control; format: functional
[23] = test system: Trypanosoma cruzi; experiment: Antitrypanosomal activity against Trypanosoma cruzi Y infected in Swiss albino mouse assessed as reduction of parasitemia level at 10 to 30 mg/kg/day, po by ELISA; format: functional, organism-based
Method in brief: (§6)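 Male BALB/c or Swiss albino mice, 30 days old, SPF, infected ip with 10³ blood trypomastigotes (CL Brener or Y). Oral dosing in PBS for 10 days. Controls: 10 mice on PBS; treated groups of 8. Tail-vein parasitemia weekly for 60 days, mortality recorded. Anti-T. cruzi antibodies measured by ELISA, run twice, at 30 and 60 or 90 days post-infection.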

[24] = test system: Trypanosoma cruzi; experiment: Antitrypanosomal activity against Trypanosoma cruzi Y infected in Swiss albino mouse assessed as reduction of microbial antibody level at 10 to 30 mg/kg/day, po by Wilconxon test; format: functional, organism-based; method in brief: as §6
[25] = test system: Trypanosoma cruzi; experiment: Antitrypanosomal activity against Trypanosoma cruzi CL Brener clone infected in BALB/c mouse assessed as reduction of parasitemia level at 10 mg/kg/day, po by ELISA; format: functional, organism-based; method in brief: as §6
[26] = test system: Trypanosoma cruzi; experiment: Antitrypanosomal activity against Trypanosoma cruzi CL Brener clone infected in Swiss albino mouse assessed as reduction of parasitemia level at 10 mg/kg/day, po after 55 days by ELISA; format: functional, organism-based; settings: in the assay text read “after 53 days” for “after 55 days”; method in brief: as §6
[27] = test system: Salmonella typhimurium; experiment: Mutagenic activity in Salmonella Typhimurium TA98 assessed as number of revertants at 0.05 to 4 ug/plate by Ames test in absence of S9 fraction; format: toxicity, organism-based; settings: salmonella enterica subsp. enterica serovar typhimurium; method in brief: as §2
[28] = test system: Salmonella typhimurium; experiment: Mutagenic activity in Salmonella Typhimurium TA98 assessed as number of revertants at 0.05 to 4 ug/plate by Ames test in presence of S9 fraction; format: toxicity, organism-based; settings: salmonella enterica subsp. enterica serovar typhimurium; method in brief: as §2
[29] = test system: Trypanosoma cruzi; experiment: Antitrypanosomal activity against Trypanosoma cruzi CL Brener clone infected in BALB/c mouse assessed as reduction of microbial antibody level at 10 mg/kg/day, po after 30 days by Wilconxon test; format: functional, organism-based; method in brief: as §6
[30] = test system: Trypanosoma cruzi; experiment: Antitrypanosomal activity against Trypanosoma cruzi CL Brener clone infected in BALB/c mouse assessed as reduction of microbial antibody level at 10 mg/kg/day, po after 90 days by Wilconxon test; format: functional, organism-based; method in brief: as §6
[31] = test system: Trypanosoma cruzi; experiment: Antitrypanosomal activity against Trypanosoma cruzi Y infected in Swiss albino mouse assessed as reduction of parasitemia level at 10 mg/kg/day, po by ELISA; format: functional, organism-based; method in brief: as §6
[32] = test system: Trypanosoma cruzi; experiment: Antitrypanosomal activity against Trypanosoma cruzi Y infected in Swiss albino mouse assessed as increase of mouse survival days at 50 mg/kg/day, po relative to control; format: functional
[33] = test system: Trypanosoma cruzi; experiment: Antitrypanosomal activity against Trypanosoma cruzi CL Brener clone infected in BALB/c mouse assessed as increase of mouse survival days at 50 mg/kg/day, po relative to control; format: functional
[34] = test system: Trypanosoma cruzi; experiment: Antitrypanosomal activity against Trypanosoma cruzi Y infected in Swiss albino mouse assessed as reduction of microbial antibody level at 50 mg/kg/day, po by Wilconxon test; format: functional, organism-based; method in brief: as §6
[35] = test system: Trypanosoma cruzi; experiment: Antitrypanosomal activity against Trypanosoma cruzi CL Brener clone infected in BALB/c mouse assessed as reduction of microbial antibody level at 50 mg/kg/day, po after 90 days by Wilconxon test; format: functional, organism-based; method in brief: as §6

CC(=O)c1c(C)[n+]([O-])c2cc(F)c(F)cc2[n+]1[O-]
inhibition of growth at 25 µM [1]: 100%
IC50 [2]: 0.4 µM
Activity [3]: Toxic
Activity [4]: Toxic

O=C(c1ccccc1)c1c(C(F)(F)F)[n+]([O-])c2cc(F)c(F)cc2[n+]1[O-]
inhibition of growth at 25 µM [1]: 100%
IC50 [2]: 0.7 µM
Activity [5]: 96%
IC50 [6]: 1.1 µM
Activity [7]: 100%
IC50 [8]: 1.8 µM
Activity [9]: 100%
IC50 [10]: 1.3 µM
Activity [11]: 84%
Activity [12]: 63%
CC50 [13]: 8 µM
selectivity ratio [14]: 11.4
Activity [15]: Non-toxic
Activity [16]: Non-toxic
inhibition [17]: Active
survival at 50 mg/kg/day [18]: 100%
survival at 10 mg/kg/day [19]: 100%
survival at 10 mg/kg/day [20]: 100%
survival at 30 mg/kg/day [21]: 87.5%
survival at 10 mg/kg/day [22]: 100%
Activity [23]: Active
Activity [24]: Active
Activity [25]: Active
Activity [26]: Active

CC(=O)c1c(C(F)(F)F)[n+]([O-])c2cc(F)c(F)cc2[n+]1[O-]
inhibition of growth at 25 µM [1]: 100%
IC50 [2]: 0.39 µM
Activity [11]: 80%
CC50 [13]: 10.6 µM
selectivity ratio [14]: 27.2
Activity [27]: Toxic
Activity [28]: Toxic
inhibition [17]: Active
survival at 10 mg/kg/day [20]: 62.5%
survival at 10 mg/kg/day [22]: 100%
Activity [29]: Active
Activity [30]: Active
Activity [31]: inactive
Activity [25]: Active

O=C(Cn1ccnc1[N+](=O)[O-])NCc1ccccc1 [BENZNIDAZOLE]
survival at 50 mg/kg/day [18]: 100%
survival at 50 mg/kg/day [32]: 87.5%
survival at 50 mg/kg/day [33]: 75%
Activity [34]: Active
Activity [35]: inactive
